In PubChem BioAssay:
Inconclusive results are not listed. Calls of active or inactive are those of the source.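 The calls were made as follows, unless noted: active = RAM network inhibition above 8.4% in each of two replicates, 3 SD over the compound average; inconclusive = above 8.4% inhibition in only one replicate; inactive = 8.4% inhibition or less in each replicate.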

Key:
[1] = OD615 S. cerevisiae growth inhibition, permissive medium, pilot counter-assay, permissive growth control for S. cerevisiae lifespan shortening project (AID 705;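 active = growth inhibition above 25% in both replicates, a cutoff set 3 SD above the mean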); conditions: OD615, 24 h, at 10 µM, stronger effect = higher value
Outline: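 System: Engineered DeaD yeast | Buffer or medium: SC raffinose/galactose permissive medium | Doses: 10 µM single dose, 0.25% DMSO | Times: 24 h exposure, 30 °C | Measured by: OD615 turbidity read | Read-out: Yeast growth inhibition indicated by reduced 24 h OD615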

[2] = Restrictive medium S. cerevisiae growth inhibition, OD615, pilot screen of yeast lifespan reduction project, restrictive growth control (AID 706;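 active = growth inhibition above a set limit, 3 SD over mean compound inhibition, in both replicates, cut at about 43% in these data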;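 also: modified DeaD lifespan yeast strain shifted to restrictive glucose medium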); conditions: OD615, 48 h, at 10 µM, stronger effect = higher value
Outline: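 Assay system: engineered S. cerevisiae DeaD strain; Buffer or medium: CSMM-D glucose medium; Dosing: 10 µM compound, 0.25% DMSO; Times: cell pre-growth 4 h, compound exposure 48 h, 30 °C; Detection: absorbance (optical density) measured at 615 nm.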

[3] = viability gain of MRP-1-high H69AR cells under doxorubicin, pilot screen, MRP-1 activator project, CellTiter-Glo, duplicate (AID 807;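 active = viability increase at or above a cutoff of the median across tested compounds plus 3 SD, cut at about 8.5% in these data, passing the limit was not always enough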;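 also: compound pretreatment 18-22 h then 72 h combined with doxorubicin; 0% = doxorubicin alone and 100% = vehicle without doxorubicin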); conditions: H69AR viability with doxorubicin, CellTiter-Glo luminescence; at 10 µM; stronger effect = higher value
[4] = growth suppression of beta-catenin knockout HCT116, pilot screen, human colon tumor cells (AID 823;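 active = cell viability at or below a set limit in both duplicate runs, the limit being the all-compound median minus 4 SD, cut at about 23% in these data, passing the limit was not always enough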;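 also: 0% = wells killed by 20 µM Hyamine and 100% = untreated DMSO cell wells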); conditions: CellTiter-Glo, 60 h, at 10 µM, stronger effect = lower value
[5] = inhibitors of the yeast RAM network, pilot screen, dse1pr::URA3 reporter, 5-FOA selection (AID 869;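 active = inhibition over a set limit, the all-compound mean plus 3 SD, in both replicate runs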;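 also: 0% = DMSO wells with no growth and 100% = 10 µM 1-NA-PP1 with full growth; RAM network block rescues cells from 5-FOA so hits raise OD615 growth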); conditions: S. cerevisiae dse1pr::URA3 5-FOA growth, OD615, 2 d, at 10 µM, stronger effect = higher value
[6] = RAM signaling pathway blockade in yeast – S. cerevisiae, Pdr1DBD-CYC8 efflux-inhibited sensitized strain, primary screen (AID 1298);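 also: 0% = DMSO untreated cells without growth and 100% = 10 µM 1-NA-PP1 full growth; higher means more yeast growth rescued from 5-FOA killing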; conditions: S. cerevisiae cbk1-as DSE1-URA3 strain, 5-FOA growth OD615, 2 d; at 50 µM; stronger effect = higher value
[7] = growth suppression of PTEN-deleted HCT116, pilot screen, cell-based, HCT116 clonal line, CellTiter-Glo (AID 824;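 active = viability at or below 27.92% in each of two runs, the all-compound median minus 4 SD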;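 also: 0% = 20 µM Hyamine control and 100% = vehicle cell control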); conditions: 60 h, at 10 µM, stronger effect = lower value
[8] = Recombinant Mtb pantothenate synthetase (PanC) inhibitors, coupled enzyme, confirmatory (AID 375; call rule not given here); conditions: coupled enzyme assay
[9] = target: Pantothenate synthetase (Mycobacterium tuberculosis (strain ATCC 25618 / H37Rv)) (UniProt P9WIL5); test: as above; conditions: coupled enzyme assay; at 10 µM, stronger effect = higher value
Chain of Pantothenate synthetase (Mycobacterium tuberculosis (strain ATCC 25618 / H37Rv)) (P9WIL5 whole entry, looked up): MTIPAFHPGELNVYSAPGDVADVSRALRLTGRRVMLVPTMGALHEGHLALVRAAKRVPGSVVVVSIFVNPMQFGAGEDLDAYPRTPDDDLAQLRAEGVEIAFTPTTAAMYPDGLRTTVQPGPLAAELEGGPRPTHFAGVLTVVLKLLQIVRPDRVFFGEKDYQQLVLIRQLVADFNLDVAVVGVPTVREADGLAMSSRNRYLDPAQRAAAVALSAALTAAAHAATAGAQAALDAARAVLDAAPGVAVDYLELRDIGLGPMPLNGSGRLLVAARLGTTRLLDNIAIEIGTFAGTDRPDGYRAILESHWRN

CN1CCN(CCC(C#N)(c2ccccc2)c2ccccc2)CC1
inactive: growth inhibition [1] -19.9% | growth inhibition [2] -7.5% | viability increase [3] -2.94% | viability [4] 87% | inhibition [5] 1.81% | RAM network inhibition [6] 0.63%

Cc1cc(OCC(=O)NC2CCS(=O)(=O)C2)c2c3c(c(=O)oc2c1)CCC3 (configuration not stated)
inactive: growth inhibition [1] -13.3% | growth inhibition [2] -15.4% | viability increase [3] -5.3% | viability [4] 87.2% | inhibition [5] 1.55% | RAM network inhibition [6] 2.75%

Cc1cccnc1-n1c(-c2ccco2)nc2ccccc2c1=O
inactive: growth inhibition [1] -5.46% | growth inhibition [2] -8.26% | viability increase [3] -0.56% | viability [4] 100% | viability [7] 101% | inhibition [5] 0.59% | RAM network inhibition [6] -0.22%

C[C@H]1CCC[C@@H](O)CCC/C=C/c2cc(O)cc(O)c2C(=O)O1
inactive: growth inhibition [1] -5.6% | growth inhibition [2] -3.65% | viability increase [3] -7.59% | viability [4] 46.9% | viability [7] 44.9% | inhibition [5] 0.64% | RAM network inhibition [6] 1.97%

COc1ccc(N2C(=O)CC(N3CC=C(c4ccccc4)CC3)C2=O)cc1 (configuration not stated)
inactive: growth inhibition [1] -17.8% | growth inhibition [2] -0.61% | viability increase [3] 1.66% | viability [4] 101% | viability [7] 103% | inhibition [5] 0.145% | RAM network inhibition [6] 4.45%

Cc1cc(OCC(=O)OC(C)(C)C)c2c3c(c(=O)oc2c1)CCC3
inactive: growth inhibition [1] -8.29% | growth inhibition [2] -17% | viability increase [3] -2.71% | viability [4] 88.2% | viability [7] 85.6% | inhibition [5] 2.17% | RAM network inhibition [6] 5.46%

Cc1nn(C2CCOC(C)(C)C2)c2c1C(c1ccc3c(c1)OCO3)SCC(=O)N2 (configuration not stated)
inactive: growth inhibition [1] 7.63% | growth inhibition [2] 14.5% | viability increase [3] -0.34% | viability [4] 97% | inhibition [5] 0.985% | RAM network inhibition [6] 1.2%

Cc1nc2cc(C(F)(F)F)ccc2n1C1CCN(Cc2nnnn2Cc2cccs2)CC1
inactive: growth inhibition [1] -11.3% | growth inhibition [2] -18.3% | viability increase [3] -6.21% | viability [4] 76.1% | viability [7] 67.6% | inhibition [5] 1.01% | RAM network inhibition [6] -0.01%

CC1(C)CN=C(Nc2ccc(F)c(F)c2)S1
inactive: growth inhibition [1] -7.04% | growth inhibition [2] -4.74% | viability increase [3] 0.98% | viability [4] 111% | viability [7] 101% | inhibition [5] 0.8% | RAM network inhibition [6] 6.13%

CC(C)(C)C1CCc2onc(C(=O)Nc3cnn(Cc4ccc(F)cc4)c3)c2C1 (configuration not stated)
> 100 µM: IC50 ([8]; measured here: coupling enzymes IC50 repeat trials) | IC50 ([8]; measured here: coupling enzymes counter-screen IC50)

CN(C)C(=O)Oc1ccc(C(=O)c2ccccc2)cc1
inactive: growth inhibition [1] -2.66% | growth inhibition [2] 5.16% | viability increase [3] 1.59% | viability [4] 101% | viability [7] 95.1% | inhibition [5] 0.43% | RAM network inhibition [6] 0.92%

COc1cc(C2SCC(=O)Nc3c2c(=O)[nH]n3C2CCCCCC2)cc(OC)c1OC (configuration not stated)
inactive: growth inhibition [1] -22.7% | growth inhibition [2] -4.26% | viability increase [3] -2.62% | viability [4] 92.6% | inhibition [5] 2.39% | RAM network inhibition [6] 2.76%

COc1ccc2[nH]c(C)c(CCN3CCC(=O)C(C)C3C)c2c1 (configuration not stated)
inactive: growth inhibition [1] -4.37% | growth inhibition [2] -10.2% | viability increase [3] -2.73% | viability [4] 87.1% | viability [7] 93.1% | inhibition [5] 0.27% | RAM network inhibition [6] 3.24%

CN1CCN(c2ncnc3ccc(Br)cc23)CC1
inactive: growth inhibition [1] -1.88% | growth inhibition [2] 5.46% | viability increase [3] -1.88% | viability [4] 94.2% | viability [7] 98.4% | inhibition [5] -0.575% | RAM network inhibition [6] 2.92%

Cc1ccc(Cn2ccc(NC(=O)c3noc4c3CCCCC4)n2)cc1
> 100 µM: IC50 ([8]; measured here: coupling enzymes IC50 repeat trials unless noted)
inactive: outcome [9]

Cn1c(O)c(C=NCCc2c[nH]c3ccccc23)c(=O)n(C)c1=O
inactive: growth inhibition [1] -0.425% | growth inhibition [2] -3.75% | viability increase [3] -2.67% | viability [4] 101% | viability [7] 91.4% | inhibition [5] 1.54% | RAM network inhibition [6] -0.15%

O=C(Nc1ccccc1OC(=O)N1CCCCC1)N1CCCCC1
inactive: growth inhibition [1] -8.28% | growth inhibition [2] -4.06% | viability increase [3] -2.07% | viability [4] 97.4% | viability [7] 100% | inhibition [5] 0.8% | RAM network inhibition [6] 3.27%

CCCOc1ccccc1C1SCC(=O)Nc2c1c(=O)[nH]n2C(C)CCC (configuration not stated)
inactive: growth inhibition [1] -9.65% | growth inhibition [2] -5.25% | viability increase [3] 1.02% | viability [4] 94% | inhibition [5] 1.6% | RAM network inhibition [6] 1.25%

FC(F)(F)/C(=N\P(=S)(N1CCOCC1)N1CCOCC1)N1CCOCC1
inactive: growth inhibition [1] 6.63% | growth inhibition [2] -10.3% | viability increase [3] -1.97% | viability [4] 94.9% | inhibition [5] 1.79% | RAM network inhibition [6] 5.4%
